Measured values from ChEMBL document CHEMBL1157635, “Synthesis, radiofluorination, and hypoxia-selective studies of FRAZ: A configurational and positional analogue of the clinical hypoxia marker, [18F]-FAZA” (Bioorg Med Chem, 2010).

Legend:
HCT-116 = assay: Hypoxia radiosensitization activity in human HCT116 cells assessed as sensitizer enhancement ratio at 100 uM after 24 hrs by [60]Co X-ray source based clonogenic survival assay; assay type: functional
In short: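 HCT-116 cells pre-incubated 20 h, then exposed to 100 µM (from 10 mM stock in 95% ethanol) for 24 h. Hypoxic dishes degassed by six vacuum/N2 cycles, normoxic kept in air, then shaken 30 min. Irradiated with 60Co at 0–20 Gy. Cells replated and grown 10–14 days at 37 °C, colonies stained, surviving fractions counted, triplicate.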

[1] = Partition coefficient, log P by HPLC; assay type: physicochemical; details: octanol/water
In short: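 Reverse-phase analytical HPLC with a gradient solvent system. Retention time compared with IAZA, FAZA and AZA standards, and P interpolated from a plot.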

EMT6 [2] = assay: Toxicity in mouse EMT6 cells at < 10 mM assessed as reduction of cell survival after 72 hrs by MTT assay; assay type: cell-based; details: emt6, 72 h
In short: (§1)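 Exponentially growing cells seeded at 8 × 10² cells/well and pre-incubated 24 h at 37 °C (5% CO2). Compound added in growth medium over 10^-7 to 10^-3 M, with medium-only controls, for 72 h. MTT then added for 4 h, formazan dissolved in DMSO and absorbance read at 540 nm.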

[3] = Toxicity in Kirsten virus transformed mouse KBALB cells at < 10 mM assessed as reduction of cell survival after 72 hrs by MTT assay; assay type: cell-based; in short: as §1
[4] = Toxicity in human 143B-LTK cells at < 10 mM assessed as reduction of cell survival after 72 hrs by MTT assay; assay type: cell-based; in short: as §1
[5] = Toxicity in Kirsten virus transformed mouse KBALB-STK cells at < 10 mM assessed as reduction of cell survival after 72 hrs by MTT assay; assay type: cell-based; in short: as §1
EMT6 [6] = assay: Toxicity in mouse EMT6 cells at 1 mM assessed as reduction of cell survival after 72 hrs by MTT assay; assay type: cell-based; details: emt6, 72 h, 1000 µM; in short: as §1
143B = assay: Toxicity in human 143B cells at < 10 mM assessed as reduction of cell survival after 72 hrs by MTT assay; assay type: cell-based; in short: as §1

Row | logP [1] | Compound | Ratio (HCT-116) | Activity (EMT6 [2]) | Activity [3] | Activity [4] | Activity [5] | Activity (EMT6 [6]) | Activity (143B)
1 | 1.1 | O=[N+]([O-])c1nccn1[C@H]1O[C@H](CF)[C@@H](O)[C@@H]1O | 1.25 | – | – | – | – | – | –
2 | 1.08 | O=[N+]([O-])c1nccn1[C@H]1O[C@H](CO)[C@@H](O)[C@H]1F | 1.4 | Non-toxic | Non-toxic | Non-toxic | Non-toxic | Non-toxic | Non-toxic
